According to ChEMBL document CHEMBL1155847, “Novel indoline-based acyl-CoA:cholesterol acyltransferase inhibitor with antiperoxidative activity: improvement of physicochemical properties and biological activities by introduction of carboxylic acid” (J Med Chem, 2008):
pIC50: −log10 of the molar value. Converted amounts (≈) assume the structure as drawn.

Columns and labels:
[1] = target: T1, Acyl-CoA:cholesterol acyltransferase (Oryctolagus cuniculus, UniProt Q95214); experiment: Inhibition of normocholesterolemic rabbit liver ACAT
T1 sequence (Q95214 whole entry): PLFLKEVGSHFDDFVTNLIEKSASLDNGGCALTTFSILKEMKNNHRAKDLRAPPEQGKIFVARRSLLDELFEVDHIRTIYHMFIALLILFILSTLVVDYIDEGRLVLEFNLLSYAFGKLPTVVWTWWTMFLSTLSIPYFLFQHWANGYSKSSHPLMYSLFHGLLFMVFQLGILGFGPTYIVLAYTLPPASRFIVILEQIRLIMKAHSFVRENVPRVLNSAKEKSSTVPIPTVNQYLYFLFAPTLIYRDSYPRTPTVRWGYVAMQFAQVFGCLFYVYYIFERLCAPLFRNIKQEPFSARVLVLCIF
Outline: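 Liver from normocholesterolemic male Japanese White rabbits homogenized in sucrose/phosphate/EDTA/dithioerythritol buffer pH 7.4. Microsomes collected by 12000g then 105000g spins. Then 30 nmol [1-¹⁴C]oleoyl-CoA added, 20 min at 37 °C. Cholesteryl ester extracted and separated by TLC.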

[2] = AUC in Sprague-Dawley rat at 10 mg/kg, po; format: ADME, organism-based; design: dose 10 mg/kg, route oral; settings: plasma
Outline: (§1)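 Male SD rats, 6-7 weeks, fasted overnight, n = 3; single oral 10 mg/kg dose suspended in 5% arabic gum. Jugular-vein heparinized blood at 0.5, 1, 3, 5, 8, 24 h; plasma free-form compound by HPLC. AUC taken over 24 h.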

Brain = experiment: Antiperoxidative activity in Sprague-Dawley rat brain assessed as inhibition of malonaldehyde level; format: functional, tissue-based
Outline: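 Cerebral cortex from male SD rats (6 weeks) homogenized in ice-cold 50 mM PBS pH 7.4, spun 1300g. Supernatant incubated 37 °C, 30 min with vehicle or compound. Stopped with 20% TCA; thiobarbituric acid reaction at 100 °C, 15 min; MDA read at 532 nm, less pre-assay MDA. Duplicate assay, n = 2.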

[3] = target: T2, Sterol O-acyltransferase 1 (Homo sapiens, UniProt P35610); experiment: Inhibition of ACAT-mediated esterified cholesterol accumulation in human THP1 cells exposed to acetyl-LDL during differentiation assessed as effect on foam cell formation; format: cell-based, THP-1
T2 sequence (P35610 whole entry): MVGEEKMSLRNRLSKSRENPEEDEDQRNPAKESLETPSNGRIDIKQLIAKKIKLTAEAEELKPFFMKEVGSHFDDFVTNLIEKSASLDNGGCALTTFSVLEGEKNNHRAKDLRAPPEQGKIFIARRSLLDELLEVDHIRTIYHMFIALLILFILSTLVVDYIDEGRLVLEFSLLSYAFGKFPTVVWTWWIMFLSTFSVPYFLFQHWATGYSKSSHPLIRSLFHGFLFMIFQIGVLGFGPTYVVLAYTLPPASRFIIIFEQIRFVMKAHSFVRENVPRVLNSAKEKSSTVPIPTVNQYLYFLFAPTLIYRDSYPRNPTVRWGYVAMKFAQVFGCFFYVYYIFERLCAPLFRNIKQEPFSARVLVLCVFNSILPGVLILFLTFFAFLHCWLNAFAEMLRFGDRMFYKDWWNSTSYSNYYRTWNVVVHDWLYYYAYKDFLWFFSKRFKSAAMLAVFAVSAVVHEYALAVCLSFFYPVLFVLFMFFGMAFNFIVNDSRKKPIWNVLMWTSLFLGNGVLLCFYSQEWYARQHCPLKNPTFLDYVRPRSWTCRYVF

[4] = Cmax in Beagle dog at 10 mg/kg, po; format: ADME, organism-based, Canis lupus familiaris; design: dose 10 mg/kg, route oral; settings: in vivo
Outline: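 Male beagles (9.0-11.6 kg, n = 4) dosed orally at 10 mg/kg as a 5% arabic gum suspension. Heparinized jugular-vein blood at 0.25, 0.5, 1, 2, 3, 5, 8, 12 h. Plasma free-form drug measured by HPLC.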

Rattus norvegicus [5] = experiment: Hypolipidemic effect in high-cholesterol diet fed Wistar rat assessed as HDL cholesterol level at 3 mg/kg/day, po for 3 days; format: functional
Outline: (§2)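 Male Wistar rats, 8-9 weeks, on a diet of 1% cholesterol, 0.5% cholic acid and 10% coconut oil for 3 days; dosed orally once daily in 5% arabic gum, or vehicle (n = 5/group). Fasted 5 h after the last dose; abdominal-aorta blood under pentobarbital. Serum total and HDL cholesterol measured enzymatically.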

Cavia porcellus = experiment: Adrenotoxicity in guinea pig at 100 mg/kg/day administered for 4 days; format: toxicity, organism-based; settings: in vivo, 96 h
Syrian golden hamster [6] = experiment: Hypolipidemic effect in regular diet fed Syrian hamster assessed as HDL:HDL cholesterol level at 3 mg/kg/day, po for 3 weeks; format: functional, Mesocricetus auratus
Outline: (§3)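 Male Syrian hamsters, 9 weeks, regular diet for 3 weeks with once-daily oral dosing in 5% arabic gum, or vehicle (n = 5/group). Abdominal-aorta blood 24 h after the last dose, under pentobarbital. Serum total and HDL cholesterol by enzymatic kit.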

Plasma = experiment: Inhibition of LDL oxidation in genetically hypercholesterolemic KHC rabbit plasma assessed as malonaldehyde level after 1 hr; format: functional, cell-free; settings: Oryctolagus cuniculus
Outline: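 LDL fraction isolated from plasma of male KHC rabbits and oxidized with CuSO₄ 5 µM at 37 °C for 1 h with vehicle or compound. Oxidation read as MDA. IC50 from duplicate tubes per concentration; n = 4.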

Oryctolagus cuniculus [7] = experiment: Hypolipidemic effect in high-cholesterol diet fed Japanese white rabbit assessed as HDL cholesterol level at 1 mg/kg/day, po for 7 days; format: functional
Outline: (§4)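 Male Japanese white rabbits (2.5-3.0 kg) fed 1% cholesterol diet for 7 days with once-daily oral dosing in 5% arabic gum, or vehicle (n = 5/group). Fasted overnight after the final dose; ear-artery blood. Serum total and HDL cholesterol by enzymatic kit.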

[8] = Inhibition of lipid peroxidation in genetically hypercholesterolemic KHC rabbit serum assessed as malonaldehyde level after 4 hrs; format: functional, cell-free; settings: Oryctolagus cuniculus
Outline: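 Heparinized ear-artery plasma from KHC rabbits (2.4-2.7 kg) incubated with CuSO₄ 2 mM at 37 °C for 4 h with vehicle or compound. Lipid peroxide measured as MDA by kit. IC50 from duplicate tubes; n = 2.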

Canis familiaris [9] = experiment: Hypolipidemic effect in Western diet fed Beagle dog assessed as LDL/VLDL cholesterol level at 3 mg/kg/day, po for 7 days; format: functional, Canis lupus familiaris
Outline: (§5)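 Male beagles (8.8-12.0 kg) fed a Western diet (meat, eggs, butter) for 7 days with once-daily oral dosing in 5% arabic gum, or vehicle (n = 3/group). […] blood 24 h after the last dose. Serum total and HDL cholesterol measured enzymatically.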

[10] = target: T1, Acyl-CoA:cholesterol acyltransferase; experiment: Inhibition of ACAT in microsomes from hyperlipidemic white rabbit macrophages assessed as esterified cholesterol accumulation
Outline: (§6)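 Microsomes (12000g then 105000g spins at 4 °C, sucrose/phosphate/EDTA/dithioerythritol buffer pH 7.4) from hypercholesterolemic rabbit tissues, in 154 mM phosphate pH 7.4 with BSA. Compound preincubated 5 min at 37 °C, then 30 nmol [1-14C]oleoyl-CoA added. Reaction at 37 °C: adrenal 10 min, intestine 7.5 min, liver 20 min, macrophage 30 min. Labelled cholesteryl ester extracted and resolved by TLC. IC50 from duplicate tubes.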

[11] = target: T1, Acyl-CoA:cholesterol acyltransferase; experiment: Inhibition of ACAT in hyperlipidemic white rabbit adrenal microsomes assessed as esterified cholesterol accumulation; design: species or system Adrenal gland; outline: as §6
[12] = target: T1, Acyl-CoA:cholesterol acyltransferase; experiment: Inhibition of ACAT in hyperlipidemic white rabbit liver microsomes assessed as esterified cholesterol accumulation; design: species or system Microsome; outline: as §6
Oryctolagus cuniculus [13] = experiment: Hypolipidemic effect in high-cholesterol diet fed Japanese white rabbit assessed as LDL/VLDL cholesterol level at 1 mg/kg/day, po for 7 days; format: functional; outline: as §4
[14] = target: T2, Sterol O-acyltransferase 1; experiment: Inhibition of ACAT-mediated esterified cholesterol accumulation in human THP1 cells exposed to acetyl-LDL after differentiation assessed as effect on foam cell formation; format: cell-based, THP-1
Outline: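 THP-1 cells first differentiated 3 days in RPMI-1640/10% FBS with PMA 200 nM and 2-mercaptoethanol 50 µM. Then washed and cultured 2 days with 50 µM 2-mercaptoethanol, acetyl-LDL 400 µg/mL from KHC rabbit plasma, and compound. Lipids extracted with hexane/isopropanol; esterified cholesterol = total minus free cholesterol, enzymatic; protein by Lowry. Duplicate assay, n = 4.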

Syrian golden hamster [15] = experiment: Hypolipidemic effect in regular diet fed Syrian hamster assessed as LDL/VLDL cholesterol level at 3 mg/kg/day, po for 3 weeks; format: functional, Mesocricetus auratus; outline: as §3
Canis familiaris [16] = experiment: Hypolipidemic effect in Western diet fed Beagle dog assessed as HDL:HDL cholesterol level at 3 mg/kg/day, po for 7 days; format: functional, Canis lupus familiaris; outline: as §5
[17] = Cmax in Japanese white rabbit at 10 mg/kg, po; format: ADME, organism-based, Oryctolagus cuniculus; design: dose 10 mg/kg, route oral; settings: in vivo
Outline: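 Oral 10 mg/kg in 5% arabic gum to male Japanese white rabbits (2.7-3.0 kg, n = 4). Ear-vein heparinized blood at 0.25, 0.5, 1, 2, 3, 5, 8, 24 h. Free-form concentration in plasma by HPLC.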

[18] = Cmax in Sprague-Dawley rat at 10 mg/kg, po; format: ADME, organism-based; design: dose 10 mg/kg, route oral; settings: in vivo; outline: as §1
Rattus norvegicus [19] = experiment: Hypolipidemic effect in high-cholesterol diet fed Wistar rat assessed as LDL/VLDL cholesterol level at 3 mg/kg/day, po for 3 days; format: functional; outline: as §2
[20] = target: T1, Acyl-CoA:cholesterol acyltransferase; experiment: Inhibition of ACAT in hyperlipidemic white rabbit intestine microsomes assessed as esterified cholesterol accumulation; design: species or system Microsome; outline: as §6
[21] = Solubility in water at pH 7.0; format: physicochemical
Outline: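 6 mg of compound shaken 30 min at room temperature in 3 mL 1/15 M potassium phosphate buffer pH 7.0, centrifuged and filtered (0.45 µm). Filtrate concentration by HPLC.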

[22] = Distribution coefficient, log D at pH 7.0; format: physicochemical; settings: octanol/water
Outline: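 5 mg of compound in 5 mL octanol shaken 30 min at room temperature with 5 mL 1/15 M potassium phosphate buffer pH 7.0, then centrifuged. Both phases quantified by HPLC. log D taken as log of the octanol/buffer concentration ratio.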

Row | Compound | pIC50 [1] | AUC [2] [ng·h/mL] | pIC50 (Brain) | pIC50 [3] | solubility [21] [µg/mL] | logD [22] | further results
1 | Cc1cc(C)c(NC(=O)C(C)(C)C)c2c1CCN2CCCCCCCCCC(=O)O | 5.26 | 100 | 4.32 | < 5.00 |  |  | 
2 | CCCCCCCCN1CCc2c(C)cc(C)c(NC(=O)C(C)(C)CCC(=O)O)c21 | < 5.00 | 5000 | 5.18 | < 5.00 |  |  | 
3 | CCCCCCCCN1CCc2c(C)c(CN)c(C)c(NC(=O)C(C)(C)C)c21 |  |  | 5.38 |  |  |  | 
4 | Cc1cc(C)c(NC(=O)C(C)(C)C)c2c1CCN2CCCCCCCCCC(=O)O.Cl |  |  |  |  | 732 | 2.8 | 
5 | CCCCCCCCN1CCc2c(C)c(CC(=O)O)c(C)c(NC(=O)C(C)(C)C)c21.CCCCCCCCN1CCc2c(C)c(CC(=O)O)c(C)c(NC(=O)C(C)(C)C)c21.O=S(=O)(O)O [PACTIMIBE SULFATE] |  |  |  |  | 1450 | 2.9 | 

The next lines start with results.

Row | pIC50 [1] | AUC [2] [ng·h/mL] | pIC50 (Brain) | pIC50 [3] | solubility [21] [µg/mL] | logD [22] | Compound | further results
6 | 5.92 | 1500 | 5.89 | 5.74 |  |  | CCCCCCCCN1CCc2c(C)c(CC(=O)O)c(C)c(NC(=O)C(C)(C)C)c21 [PACTIMIBE] | Cmax [4]: 26.8 µM; Activity (Rattus norvegicus [5]): 29.4 mg/dL; Activity (Cavia porcellus): Non-toxic; Activity (Syrian golden hamster [6]): 58.3 mg/dL; pIC50 (Plasma): 6.01; Activity (Oryctolagus cuniculus [7]): 15.4 mg/dL; pIC50 [8]: 5.36; Activity (Canis familiaris [9]): 31.6 mg/dL; pIC50 [10]: 5.72; pIC50 [11]: 4.80; pIC50 [12]: 6.16; Activity (Oryctolagus cuniculus [13]): 119.5 mg/dL; pIC50 [14]: 6.52; Activity (Syrian golden hamster [15]): 70.3 mg/dL; Activity (Canis familiaris [16]): 141.3 mg/dL; Cmax [17]: 7.2 µM; Cmax [18]: 2200 nM; Activity (Rattus norvegicus [19]): 9.7 mg/dL; pIC50 [20]: 6.14
7 | < 5.00 | 6600 | 5.77 | < 5.00 | 66 (≈ 150 µM) | 3.7 | CCCCCCCCN1CCc2c(C)c(Cc3nnn[nH]3)c(C)c(NC(=O)C(C)(C)C)c21 | 
8 |  | 200 | 5.51 |  |  |  | CCCCCCCCN1CCc2c(C)cc(C)c(NC(=O)C(C)(C)C)c21 | 
